In article PMC9488007 (Environmental Science and Ecotechnology, 2020):
Converted amounts (≈) assume the structure as drawn.

What was measured:
[1] = Desorption kinetics of bisphenols from bisphenol-attached PVC microplastics; assay type: physicochemical
Procedure, shortened: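 Bisphenol-loaded PVC from the adsorption step was placed in water or simulated intestinal fluid (NaCl 0.12 M, Na2CO3 0.02 M, sodium taurocholate 15.5 mM) in sealed 1 L glass bottles. Bottles were agitated rotationally at 200 rpm in an oil bath. Bisphenol was measured in filtered supernatant at intervals from 0 to 75 h. Run in triplicate.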

Desorption isotherms = assay type: physicochemical
[2] = Adsorption of bisphenols onto PVC microplastics; assay type: physicochemical; details: 1.5 g PVC microplastics in 1 L, 48 h, room temperature
Procedure, shortened: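 Each bisphenol was dissolved in ethanol, then diluted in a 1 L glass bottle to initial concentrations of 0 to 1.0 mg L-1. PVC microplastics were added, and bottles were shaken at 200 rpm until adsorption equilibrium. Supernatants were filtered through a glass microfiber filter before bisphenol quantification. Run in triplicate.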

[3] = tested on: grass carp hepatocyte cell line, L8824; experiment: cells; assay type: cell-based; details: for Cytotoxicity (proliferation reduction), L8824: high concentration (2 mg L^−1)
[4] = tested on: human breast adenocarcinoma cells, MCF-7; experiment: cells; assay type: cell-based; details: for Cytotoxicity (proliferation reduction), MCF-7: high concentration (2 mg L^−1)
[5] = assay type: physicochemical; details: high concentration (2 mg L^−1)
[6] = Physicochemical properties of the five bisphenols; details: calculated from log Kow and pKa
[7] = water, ref Wu et al.^3; cited from earlier work
[8] = calculated for concentration desorbed in warm-I
[9] = calculated for concentration desorbed in water

Oc1ccc(Cc2ccc(O)cc2)cc1 [BPF, bisphenol F]
Fslow, slow fraction ([1]; cold-I, pH 7.5, 291 K): 0.335±0.002 | krap, rapid desorption rate constant ([1]; cold-I, pH 7.5, 291 K): 0.662±0.241 10^-2 h^-1 | kslow, slow desorption rate constant ([1]; cold-I, pH 7.5, 291 K): 6.906±0.579 10^-4 h^-1 | kvs, very slow desorption rate constant ([1]; cold-I, pH 7.5, 291 K): 2.367±0.112 10^-5 h^-1 | Fslow, slow fraction ([1]; warm-I, pH 6.5, 311 K): 0.308±0.003 | Fvs, very slow fraction ([1]; warm-I, pH 6.5, 311 K): 0.005±0.001 | krap, rapid desorption rate constant ([1]; warm-I, pH 6.5, 311 K): 1.744±0.373 10^-2 h^-1 | kslow, slow desorption rate constant ([1]; warm-I, pH 6.5, 311 K): 9.877±1.415 10^-4 h^-1 | kvs, very slow desorption rate constant ([1]; warm-I, pH 6.5, 311 K): 5.778±0.325 10^-5 h^-1 | Fslow, slow fraction ([1]; water, pH 7.0, 291 K): 0.371±0.004 | Fvs, very slow fraction ([1]; water, pH 7.0, 291 K): 0.051±0.002 | krap, rapid desorption rate constant ([1]; water, pH 7.0, 291 K): 0.619±0.179 10^-2 h^-1 | kslow, slow desorption rate constant ([1]; water, pH 7.0, 291 K): 6.659±0.441 10^-4 h^-1 | kvs, very slow desorption rate constant ([1]; water, pH 7.0, 291 K): <0.01 10^-5 h^-1 | HI, hysteresis index (Desorption isotherms; warm-I): <0 | kFd, Freundlich constant for desorption (Desorption isotherms; warm-I (Table 2)): 0.388 mg^−1/n·L^−1/n·g^−1 | n, surface heterogeneity constant (desorption) (Desorption isotherms; warm-I (Table 2)): 1.186 | HI, hysteresis index (Desorption isotherms; water): 0.252 | kFd, Freundlich constant for desorption (Desorption isotherms; water (Table 2)): 0.720 mg^−1/n·L^−1/n·g^−1 | n, surface heterogeneity constant (desorption) (Desorption isotherms; water (Table 2)): 1.594 | amount of bisphenol adsorbed on the PVC [2]: 0.16 mg/g | IC50 to L8824 ([3]; 72 h exposure, 291 K, MTT): 2.26 ± 0.43 mg/L (≈ 11.3 µM) | Cytotoxicity (proliferation reduction), L8824 [3, 8]: 33.24% | Cytotoxicity (proliferation reduction), L8824 [3, 9]: 27.15% | IC50 ([3]; read-out: IC50 to L8824, 72 h exposure, 291 K, MTT): 11.3 ± 2.12 µM | IC50 to MCF-7 ([4]; 72 h exposure, 311 K, MTT): 6.39 ± 0.34 mg/L (≈ 31.9 µM) | Cytotoxicity (proliferation reduction), MCF-7 [4, 8]: 26.54% | Cytotoxicity (proliferation reduction), MCF-7 [4, 9]: 20.83% | IC50 ([4]; read-out: IC50 to MCF-7, 72 h exposure, 311 K, MTT): 31.9 ± 1.69 µM | desorbed concentration, Warm-I [5]: 0.59 mg/L | log Dow [6]: 2.80 | kFa, Freundlich constant for adsorption [7]: 0.575 mg^−1/n·L^−1/n·g^−1 | n, surface heterogeneity constant (adsorption) [7]: 1.13
